# Columns and labels:
# ACHN = assay: Growth inhibition of human ACHN cells measured after 48 hrs by sulforhodamine B assay; assay type: functional
# Outline: (§1)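 Panel of 39 human cancer cell lines tested at the Japanese Foundation for Cancer Research. Five concentrations per compound, spanning 10⁻¹¹–10⁻⁷ M, 10⁻¹⁰–10⁻⁶ M or 10⁻⁸–10⁻⁴ M, were used to build dose-response curves. GI₅₀ is the concentration giving 50% growth inhibition relative to control.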
# DMS-114 = assay: Growth inhibition of human DMS-114 cells measured after 48 hrs by sulforhodamine B assay; assay type: functional; outline: as §1
# SF-295 = assay: Growth inhibition of human SF-295 cells measured after 48 hrs by sulforhodamine B assay; assay type: functional; outline: as §1
# OVCAR-4 = assay: Growth inhibition of human OVCAR-4 cells measured after 48 hrs by sulforhodamine B assay; assay type: functional; outline: as §1
# [1] = Growth inhibition of human HBC5 cells measured after 48 hrs by sulforhodamine B assay; assay type: functional; outline: as §1
# SNB-75 = assay: Growth inhibition of human SNB-75 cells measured after 48 hrs by sulforhodamine B assay; assay type: functional; outline: as §1
# NCI-H226 = assay: Growth inhibition of human NCI-H226 cells measured after 48 hrs by sulforhodamine B assay; assay type: functional; outline: as §1
# LOX IMVI = assay: Growth inhibition of human LOX IMVI cells measured after 48 hrs by sulforhodamine B assay; assay type: functional; outline: as §1
# NCI-H23 = assay: Growth inhibition of human NCI-H23 cells measured after 48 hrs by sulforhodamine B assay; assay type: functional; outline: as §1
# DMS-273 = assay: Growth inhibition of human DMS-273 cells measured after 48 hrs by sulforhodamine B assay; assay type: functional; outline: as §1
# OVCAR-3 = assay: Growth inhibition of human OVCAR-3 cells measured after 48 hrs by sulforhodamine B assay; assay type: functional; outline: as §1
# MDA-MB-231 = assay: Growth inhibition of human MDA-MB-231 cells measured after 48 hrs by sulforhodamine B assay; assay type: functional; outline: as §1
# KM12 = assay: Growth inhibition of human KM12 cells measured after 48 hrs by sulforhodamine B assay; assay type: functional; outline: as §1
# MKN-45 = assay: Growth inhibition of human MKN-45 cells measured after 48 hrs by sulforhodamine B assay; assay type: functional; outline: as §1
# U-251 = assay: Growth inhibition of human U-251 cells measured after 48 hrs by sulforhodamine B assay; assay type: functional; outline: as §1
# SK-OV-3 = assay: Growth inhibition of human SK-OV-3 cells measured after 48 hrs by sulforhodamine B assay; assay type: functional; outline: as §1
# RXF 631 = assay: Growth inhibition of human RXF 631 cells measured after 48 hrs by sulforhodamine B assay; assay type: functional; outline: as §1
# [2] = Growth inhibition of human HBC4 cells measured after 48 hrs by sulforhodamine B assay; assay type: functional; outline: as §1
# MKN-74 = assay: Growth inhibition of human MKN-74 cells measured after 48 hrs by sulforhodamine B assay; assay type: functional; outline: as §1
# MCF7 = assay: Growth inhibition of human MCF7 cells measured after 48 hrs by sulforhodamine B assay; assay type: functional; outline: as §1
# HT-29 = assay: Growth inhibition of human HT-29 cells measured after 48 hrs by sulforhodamine B assay; assay type: functional; outline: as §1
# NCI-H460 = assay: Growth inhibition of human NCI-H460 cells measured after 48 hrs by sulforhodamine B assay; assay type: functional; outline: as §1
# HCT-116 = assay: Growth inhibition of human HCT-116 cells measured after 48 hrs by sulforhodamine B assay; assay type: functional; outline: as §1
# A549 = assay: Growth inhibition of human A549 cells measured after 48 hrs by sulforhodamine B assay; assay type: functional; outline: as §1
# SNB-78 = assay: Growth inhibition of human SNB-78 cells measured after 48 hrs by sulforhodamine B assay; assay type: functional; outline: as §1
# NCI-H522 = assay: Growth inhibition of human NCI-H522 cells measured after 48 hrs by sulforhodamine B assay; assay type: functional; outline: as §1
# MKN-1 = assay: Growth inhibition of human MKN-1 cells measured after 48 hrs by sulforhodamine B assay; assay type: functional; outline: as §1
# SF-539 = assay: Growth inhibition of human SF-539 cells measured after 48 hrs by sulforhodamine B assay; assay type: functional; outline: as §1
# [3] = target: T1, Protein deacetylase HDAC6 (Mus musculus, UniProt Q9Z2V5); assay: Inhibition of mouse HDAC6 expressed in 293T cells using Ac-KGLGK(Ac)-MCA as substrate incubated for 30 mins in presence of 0.1 mM DTT by fluorescence plate reader assay; design: species or system HEK293T
# T1 sequence (Q9Z2V5 whole entry): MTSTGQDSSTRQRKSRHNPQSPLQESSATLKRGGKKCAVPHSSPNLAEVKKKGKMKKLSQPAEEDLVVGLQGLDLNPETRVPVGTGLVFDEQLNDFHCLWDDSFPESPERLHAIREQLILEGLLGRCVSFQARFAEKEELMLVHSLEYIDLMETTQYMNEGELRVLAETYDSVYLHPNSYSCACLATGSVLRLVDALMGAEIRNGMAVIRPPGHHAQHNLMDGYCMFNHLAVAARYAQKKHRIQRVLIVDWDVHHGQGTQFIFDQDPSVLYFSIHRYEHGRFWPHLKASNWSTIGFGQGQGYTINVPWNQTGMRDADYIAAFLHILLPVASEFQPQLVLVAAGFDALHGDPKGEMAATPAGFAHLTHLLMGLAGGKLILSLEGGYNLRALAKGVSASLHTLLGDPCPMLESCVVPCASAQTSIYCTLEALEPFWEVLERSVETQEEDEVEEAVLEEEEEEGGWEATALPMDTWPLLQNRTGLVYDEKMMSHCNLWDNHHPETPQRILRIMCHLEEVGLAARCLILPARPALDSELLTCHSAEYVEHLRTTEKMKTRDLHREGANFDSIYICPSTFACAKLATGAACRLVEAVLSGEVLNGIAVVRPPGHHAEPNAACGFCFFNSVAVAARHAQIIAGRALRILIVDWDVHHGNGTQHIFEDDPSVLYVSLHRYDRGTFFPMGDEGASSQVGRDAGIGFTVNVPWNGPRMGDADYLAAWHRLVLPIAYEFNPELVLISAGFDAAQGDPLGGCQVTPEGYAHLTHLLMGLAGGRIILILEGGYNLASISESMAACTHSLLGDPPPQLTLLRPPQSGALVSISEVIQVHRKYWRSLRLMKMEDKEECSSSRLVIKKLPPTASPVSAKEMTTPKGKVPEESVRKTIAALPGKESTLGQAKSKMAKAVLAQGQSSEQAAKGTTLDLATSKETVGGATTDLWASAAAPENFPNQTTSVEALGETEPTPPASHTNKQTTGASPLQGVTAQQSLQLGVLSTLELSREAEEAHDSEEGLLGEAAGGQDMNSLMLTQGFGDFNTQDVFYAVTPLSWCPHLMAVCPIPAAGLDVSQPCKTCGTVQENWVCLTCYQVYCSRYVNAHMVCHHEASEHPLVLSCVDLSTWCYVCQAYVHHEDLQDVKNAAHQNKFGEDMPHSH
# Outline: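 HDAC enzyme assay run in the presence of 0.1 mM dithiothreitol (DTT); IC₅₀ determined.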
# HCC 2998 = assay: Growth inhibition of human HCC 2998 cells measured after 48 hrs by sulforhodamine B assay; assay type: functional; outline: as §1
# [4] = Selectivity index, ratio of IC50 for mouse HDAC6 expressed in 293T cells to IC50 for human HDAC1 expressed in 293T cells using Ac-KGLGK(Ac)-MCA as substrate incubated for 30 mins in presence of 0.1 mM DTT by fluorescence plate reader assay; conditions: 0.5 h
# Outline: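 Ratio of HDAC6 IC₅₀ to HDAC1 IC₅₀, taken as selectivity for class I HDAC1 over class II HDAC6. Both enzyme assays were run in the presence of 0.1 mM DTT.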
# OVCAR-8 = assay: Growth inhibition of human OVCAR-8 cells measured after 48 hrs by sulforhodamine B assay; assay type: functional; outline: as §1
# OVCAR-5 = assay: Growth inhibition of human OVCAR-5 cells measured after 48 hrs by sulforhodamine B assay; assay type: functional; outline: as §1
# PC-3 = assay: Growth inhibition of human PC-3 cells measured after 48 hrs by sulforhodamine B assay; assay type: functional; outline: as §1
# MKN-7 = assay: Growth inhibition of human MKN-7 cells measured after 48 hrs by sulforhodamine B assay; assay type: functional; outline: as §1
# HCT-15 = assay: Growth inhibition of human HCT-15 cells measured after 48 hrs by sulforhodamine B assay; assay type: functional; outline: as §1
# DU-145 = assay: Growth inhibition of human DU-145 cells measured after 48 hrs by sulforhodamine B assay; assay type: functional; outline: as §1
# [5] = Growth inhibition of human BSY1 cells measured after 48 hrs by sulforhodamine B assay; assay type: functional; conditions: BSY-1; outline: as §1
# SF-268 = assay: Growth inhibition of human SF-268 cells measured after 48 hrs by sulforhodamine B assay; assay type: functional; outline: as §1
# MKN-28 = assay: Growth inhibition of human MKN-28 cells measured after 48 hrs by sulforhodamine B assay; assay type: functional; outline: as §1
# Histone deacetylase 1 = Histone deacetylase 1 (Homo sapiens, UniProt Q13547); assay: Inhibition of human HDAC1 expressed in 293T cells using Ac-KGLGK(Ac)-MCA as substrate incubated for 30 mins in presence of 0.1 mM DTT by fluorescence plate reader assay; design: species or system HEK293T
# St-4 = assay: Growth inhibition of human St-4 cells measured after 48 hrs by sulforhodamine B assay; assay type: functional; outline: as §1
# Histone deacetylase 1, sequence (Q13547 whole entry): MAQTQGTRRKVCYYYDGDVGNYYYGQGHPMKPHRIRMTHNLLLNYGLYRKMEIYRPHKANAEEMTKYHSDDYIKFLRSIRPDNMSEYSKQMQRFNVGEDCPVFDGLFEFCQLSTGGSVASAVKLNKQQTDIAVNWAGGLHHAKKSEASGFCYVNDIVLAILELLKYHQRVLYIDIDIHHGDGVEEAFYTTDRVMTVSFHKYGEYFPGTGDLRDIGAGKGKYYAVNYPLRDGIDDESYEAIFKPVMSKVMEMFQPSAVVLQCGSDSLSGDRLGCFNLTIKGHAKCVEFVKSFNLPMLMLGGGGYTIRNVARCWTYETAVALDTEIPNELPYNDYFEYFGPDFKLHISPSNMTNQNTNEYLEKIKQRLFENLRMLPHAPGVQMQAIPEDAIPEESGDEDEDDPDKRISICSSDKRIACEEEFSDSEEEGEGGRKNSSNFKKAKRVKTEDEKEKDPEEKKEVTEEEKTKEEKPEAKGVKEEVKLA
smiles,measurement,setting,value
CC(C)[C@H]1NC(=O)C[C@H]2/C=C/CCSSC[C@@H](NC1=O)C(=O)N[C@H](Cc1ccccc1)C(=O)NCC(=O)O2,GI50,ACHN,24 nM
same,GI50,DMS-114,4.1 nM
same,GI50,SF-295,21 nM
same,GI50,OVCAR-4,27 nM
same,GI50,[1],84 nM
same,GI50,SNB-75,8.7 nM
same,GI50,NCI-H226,4.8 nM
same,GI50,LOX IMVI,2.2 nM
same,GI50,NCI-H23,4.4 nM
same,GI50,DMS-273,20 nM
same,GI50,OVCAR-3,17 nM
same,GI50,MDA-MB-231,8.7 nM
same,GI50,KM12,2.8 nM
same,GI50,MKN-45,64 nM
same,GI50,U-251,22 nM
same,GI50,SK-OV-3,2.4 nM
same,GI50,RXF 631,7.9 nM
same,GI50,[2],37 nM
same,GI50,MKN-74,5.9 nM
same,GI50,MCF7,62 nM
same,GI50,HT-29,3 nM
same,GI50,NCI-H460,6.2 nM
same,GI50,HCT-116,2.6 nM
same,GI50,A549,3.4 nM
same,GI50,SNB-78,8.6 nM
same,GI50,NCI-H522,0.72 nM
same,GI50,MKN-1,2.6 nM
same,GI50,SF-539,3.3 nM
same,IC50,[3],54.9 nM
same,GI50,HCC 2998,3.2 nM
same,Ratio IC50,[4],102
same,GI50,OVCAR-8,4.6 nM
same,GI50,OVCAR-5,6.8 nM
same,GI50,PC-3,5.7 nM
same,GI50,MKN-7,35 nM
same,GI50,HCT-15,100 nM
same,GI50,DU-145,3.6 nM
same,GI50,[5],36 nM
same,GI50,SF-268,5 nM
same,GI50,MKN-28,78 nM
same,IC50,Histone deacetylase 1,0.54 nM
same,GI50,St-4,34 nM
CC(C)[C@H]1NC(=O)C[C@H]2/C=C/CCSSC[C@@H](NC1=O)C(=O)NCC(=O)NCC(=O)O2,GI50,ACHN,43000 nM
same,GI50,DMS-114,5200 nM
same,GI50,SF-295,40000 nM
same,GI50,OVCAR-4,46000 nM
same,GI50,[1],39000 nM
same,GI50,SNB-75,950 nM
same,GI50,NCI-H226,61000 nM
same,GI50,LOX IMVI,2900 nM
same,GI50,NCI-H23,36000 nM
same,GI50,DMS-273,47000 nM
same,GI50,OVCAR-3,13000 nM
same,GI50,MDA-MB-231,9200 nM
same,GI50,KM12,12000 nM
same,GI50,MKN-45,100000 nM
same,GI50,U-251,17000 nM
same,GI50,SK-OV-3,12000 nM
same,GI50,RXF 631,91000 nM
same,GI50,[2],13000 nM
same,GI50,MKN-74,16000 nM
same,GI50,MCF7,33000 nM
same,GI50,HT-29,2700 nM
same,GI50,NCI-H460,15000 nM
same,GI50,HCT-116,2500 nM
same,GI50,A549,10000 nM
same,GI50,SNB-78,610 nM
same,GI50,NCI-H522,680 nM
same,GI50,MKN-1,12000 nM
same,GI50,SF-539,3300 nM
same,IC50,[3],1320 nM
same,GI50,HCC 2998,13000 nM
same,Ratio IC50,[4],14
same,GI50,OVCAR-8,18000 nM
same,GI50,OVCAR-5,3100 nM
same,GI50,PC-3,11000 nM
same,GI50,MKN-7,47000 nM
same,GI50,HCT-15,100000 nM
same,GI50,DU-145,5400 nM
same,GI50,[5],18000 nM
same,GI50,SF-268,12000 nM
same,GI50,MKN-28,95000 nM
same,IC50,Histone deacetylase 1,92.4 nM
same,GI50,St-4,81000 nM

# From ChEMBL document CHEMBL4715745, “Synthesis and biological evaluation of novel FK228 analogues as potential isoform selective HDAC inhibitors” (Eur J Med Chem, 2016)
